# Results published in ChEMBL document CHEMBL4689842, “EUbOPEN Chemogenomics Library wave 1” (2021).
# How the values were obtained:
# Format in all cases: toxicity, cell-based
# [1] = system: U2OS; experiment: Incucyte cell viability with U2OS; conditions: human, 10 µM, compound concentration 10 uM; note: filed as whole numbers so only -1 and 0 and 1 occur
# [2] = system: Fibroblast; experiment: Multiplex assay against human fibroblast
# Outline: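 Phenotypes for tubulin, mitochondrial mass and membrane permeability are expressed as per cents of healthy-nucleus cells. Cells were stained live at seeding with Hoechst33342, BioTracker Green Microtubule Cytoskeleton Dye, MitoTracker Red and Annexin V Alexa Fluor 680, then imaged after compound addition on a CQ1 microscope at 37°C and 5% CO2. Machine-learning gating in CellPathfinder separated Hoechst high-intensity objects from normal cells, divided normal cells by nuclear state (healthy, pyknosed, fragmented) and divided pyknosed cells into mitotic or apoptotic.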
# [3] = system: HEK-293T; experiment: Incucyte cell viability with HEK293T; conditions: human, 10 µM, compound concentration 10 uM; note: filed as whole numbers so only -1 and 0 and 1 occur
# [4] = system: Fibroblast; experiment: Incucyte cell viability with human fibroblast; conditions: 10 µM, compound concentration 10 uM; note: filed as whole numbers so only -1 and 0 and 1 occur
# [5] = 0 h, replicate number 2, timepoint 0 hours
# [6] = 18 h, replicate number 1, timepoint 18 hours
# [7] = 24 h, replicate number 1, timepoint 24 hours
# [8] = 12 h, 1 µM, compound concentration 1 uM, replicate 1
# [9] = 12 h, 1 µM, compound concentration 1 uM, replicate 2
# [10] = 12 h, 10 µM, compound concentration 10 uM, replicate 1
# [11] = 12 h, 10 µM, compound concentration 10 uM, replicate 2
# [12] = 24 h, 1 µM, compound concentration 1 uM, replicate 1
# [13] = 24 h, 1 µM, compound concentration 1 uM, replicate 2
# [14] = 24 h, 10 µM, compound concentration 10 uM, replicate 1
# [15] = 24 h, 10 µM, compound concentration 10 uM, replicate 2
compound,measurement,setting,value
NC(=O)c1ccc2nc(-c3ccc(C4(N)CCC4)cc3)c(-c3ccccc3)n2n1 [BAY-1125976],Growth Rate,[1]; [5],0
same,Growth Rate,[1]; [6],1
same,Growth Rate,[1]; [7],1
same,Population Apoptotic (%),[2]; [8],72%
same,Population Fragmented Nuclei (%),[2]; [8],53%
same,Population Healthy Nuclei (%),[2]; [8],33%
same,Population Hoechst High Intensity Objects (%),[2]; [8],38%
same,Population Mitochondria Different-Phenotype (%),[2]; [8],0%
same,Population Mitotic Cells (%),[2]; [8],27%
same,Population Normal (%),[2]; [8],61%
same,Population Pyknosed Nuclei (%),[2]; [8],13%
same,Population Tubulin-Different-Phenotype (%),[2]; [8],29%
same,Total Cell Count,[2]; [8],587
same,Population Apoptotic (%),[2]; [9],87%
same,Population Fragmented Nuclei (%),[2]; [9],56%
same,Population Healthy Nuclei (%),[2]; [9],31%
same,Population Hoechst High Intensity Objects (%),[2]; [9],51%
same,Population Mitochondria Different-Phenotype (%),[2]; [9],15%
same,Population Mitotic Cells (%),[2]; [9],12%
same,Population Normal (%),[2]; [9],48%
same,Population Pyknosed Nuclei (%),[2]; [9],12%
same,Population Tubulin-Different-Phenotype (%),[2]; [9],25%
same,Total Cell Count,[2]; [9],131
same,Population Apoptotic (%),[2]; [10],59%
same,Population Fragmented Nuclei (%),[2]; [10],27%
same,Population Healthy Nuclei (%),[2]; [10],51%
same,Population Hoechst High Intensity Objects (%),[2]; [10],13%
same,Population Mitochondria Different-Phenotype (%),[2]; [10],3%
same,Population Mitotic Cells (%),[2]; [10],40%
same,Population Normal (%),[2]; [10],86%
same,Population Pyknosed Nuclei (%),[2]; [10],20%
same,Population Tubulin-Different-Phenotype (%),[2]; [10],2%
same,Total Cell Count,[2]; [10],208
same,Population Apoptotic (%),[2]; [11],20%
same,Population Fragmented Nuclei (%),[2]; [11],54%
same,Population Healthy Nuclei (%),[2]; [11],36%
same,Population Hoechst High Intensity Objects (%),[2]; [11],40%
same,Population Mitochondria Different-Phenotype (%),[2]; [11],0%
same,Population Mitotic Cells (%),[2]; [11],80%
same,Population Normal (%),[2]; [11],59%
same,Population Pyknosed Nuclei (%),[2]; [11],10%
same,Population Tubulin-Different-Phenotype (%),[2]; [11],5%
same,Total Cell Count,[2]; [11],84
same,Population Apoptotic (%),[2]; [12],78%
same,Population Fragmented Nuclei (%),[2]; [12],53%
same,Population Healthy Nuclei (%),[2]; [12],36%
same,Population Hoechst High Intensity Objects (%),[2]; [12],41%
same,Population Mitochondria Different-Phenotype (%),[2]; [12],2%
same,Population Mitotic Cells (%),[2]; [12],21%
same,Population Normal (%),[2]; [12],58%
same,Population Pyknosed Nuclei (%),[2]; [12],10%
same,Population Tubulin-Different-Phenotype (%),[2]; [12],20%
same,Total Cell Count,[2]; [12],564
same,Population Apoptotic (%),[2]; [13],63%
same,Population Fragmented Nuclei (%),[2]; [13],63%
same,Population Healthy Nuclei (%),[2]; [13],22%
same,Population Hoechst High Intensity Objects (%),[2]; [13],39%
same,Population Mitochondria Different-Phenotype (%),[2]; [13],11%
same,Population Mitotic Cells (%),[2]; [13],36%
same,Population Normal (%),[2]; [13],60%
same,Population Pyknosed Nuclei (%),[2]; [13],14%
same,Population Tubulin-Different-Phenotype (%),[2]; [13],47%
same,Total Cell Count,[2]; [13],128
same,Population Apoptotic (%),[2]; [14],52%
same,Population Fragmented Nuclei (%),[2]; [14],19%
same,Population Healthy Nuclei (%),[2]; [14],65%
same,Population Hoechst High Intensity Objects (%),[2]; [14],15%
same,Population Mitochondria Different-Phenotype (%),[2]; [14],2%
same,Population Mitotic Cells (%),[2]; [14],48%
same,Population Normal (%),[2]; [14],84%
same,Population Pyknosed Nuclei (%),[2]; [14],15%
same,Population Tubulin-Different-Phenotype (%),[2]; [14],3%
same,Total Cell Count,[2]; [14],192
same,Population Apoptotic (%),[2]; [15],28%
same,Population Fragmented Nuclei (%),[2]; [15],45%
same,Population Healthy Nuclei (%),[2]; [15],41%
same,Population Hoechst High Intensity Objects (%),[2]; [15],36%
same,Population Mitochondria Different-Phenotype (%),[2]; [15],4%
same,Population Mitotic Cells (%),[2]; [15],71%
same,Population Normal (%),[2]; [15],63%
same,Population Pyknosed Nuclei (%),[2]; [15],13%
same,Population Tubulin-Different-Phenotype (%),[2]; [15],0%
same,Total Cell Count,[2]; [15],80
same,Growth Rate,"[3]; 6 h, replicate number 1, timepoint 6 hours",0
same,Growth Rate,"[3]; 12 h, replicate number 1, timepoint 12 hours",0
same,Growth Rate,[3]; [6],0
same,Growth Rate,[3]; [7],0
same,Growth Rate,"[4]; 0 h, replicate number 1, timepoint 0 hours",1
same,Growth Rate,[4]; [5],0
same,Growth Rate,[4]; [7],1
